{"source": "ChEMBL document CHEMBL4665633", "about": "“Cereblon versus VHL: Hijacking E3 ligases against each other using PROTACs” (Bioorg Med Chem, 2019)", "assay_type_in_all_cases": "cell-based", "key": {"[1]": {"molecular_target": "T1, Protein cereblon/von Hippel-Lindau disease tumor suppressor (Homo sapiens, UniProt P40337+Q96SW2)", "T1 sequence (P40337 whole entry, looked up)": "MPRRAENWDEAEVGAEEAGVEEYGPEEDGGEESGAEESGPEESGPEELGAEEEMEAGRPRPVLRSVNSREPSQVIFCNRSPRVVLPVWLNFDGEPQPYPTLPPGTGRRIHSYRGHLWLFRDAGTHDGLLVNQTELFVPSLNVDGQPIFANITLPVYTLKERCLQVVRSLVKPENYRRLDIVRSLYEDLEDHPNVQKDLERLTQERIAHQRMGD", "T1 sequence (Q96SW2 whole entry, looked up)": "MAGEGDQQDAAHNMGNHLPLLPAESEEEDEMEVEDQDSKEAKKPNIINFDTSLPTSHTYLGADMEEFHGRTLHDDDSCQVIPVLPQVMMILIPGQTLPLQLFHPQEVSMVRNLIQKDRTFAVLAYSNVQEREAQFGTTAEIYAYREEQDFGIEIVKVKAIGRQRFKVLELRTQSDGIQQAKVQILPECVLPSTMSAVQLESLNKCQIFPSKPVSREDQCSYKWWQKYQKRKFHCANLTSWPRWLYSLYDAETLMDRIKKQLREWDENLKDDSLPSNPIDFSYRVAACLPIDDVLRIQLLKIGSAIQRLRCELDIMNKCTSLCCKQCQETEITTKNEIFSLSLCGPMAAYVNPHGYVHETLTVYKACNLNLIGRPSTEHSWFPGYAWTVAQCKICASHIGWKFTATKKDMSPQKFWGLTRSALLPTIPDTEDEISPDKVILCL", "experiment": "Protac activity at VHL/CRBN in human HeLa cells assessed as CRBN protein abundance at 10000 nM after 4 hrs by Western blot analysis relative to DMSO", "summary_of_the_method": "(§1)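 HeLa cells (5 × 10⁵, DMEM + 10% FBS, 37 °C, 5% CO₂, ≤30 passages) seeded overnight, then treated 4 h with compound at single or graded concentrations (0.1% v/v DMSO final). RIPA lysates equalised by Bradford; SDS-PAGE and anti-CRBN/anti-VHL immunoblots; bands normalised to β-tubulin and expressed as % of mean DMSO vehicle. DC₅₀ from fit of band intensity versus log[concentration].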"}, "[2]": {"molecular_target": "T1, Protein cereblon/von Hippel-Lindau disease tumor suppressor", "experiment": "Protac activity at VHL/CRBN in human HeLa cells assessed as pVHL30 protein abundance at 1 uM after 24 hrs by Western blot analysis relative to DMSO", "summary_of_the_method": "(§2)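 HeLa cells seeded overnight, then exposed to 1 µM compound (0.1% v/v DMSO final) over a time course. Cells were DPBS-washed and RIPA-lysed with protease inhibitors and benzonase; equal protein was loaded. Immunoblots for CRBN and VHL isoforms were quantified against β-tubulin and reported relative to the averaged 0.1% DMSO vehicle.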"}, "[3]": {"molecular_target": "T1, Protein cereblon/von Hippel-Lindau disease tumor suppressor", "experiment": "Protac activity at VHL/CRBN in HEK293 cells assessed as pVHL19 protein abundance at 5000 nM after 4 hrs by Western blot analysis relative to DMSO", "summary_of_the_method": "(§3)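 HEK293 cells (DMEM, 10% FBS, penicillin/streptomycin, L-glutamine; 37 °C, 5% CO2; ≤30 passages) seeded at 1 × 10⁶ per well overnight, then treated with compound at 0.1% v/v final DMSO. Cells were lysed in RIPA with protease inhibitors and benzonase, then clarified. Equal Bradford-quantified protein was immunoblotted for CRBN/VHL. Bands were normalised to β-tubulin and expressed as % of mean 0.1% DMSO vehicle.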"}, "[4]": {"molecular_target": "T1, Protein cereblon/von Hippel-Lindau disease tumor suppressor", "experiment": "Protac activity at VHL/CRBN in HEK293 cells assessed as pVHL30 protein abundance at 5 nM after 4 hrs by Western blot analysis relative to DMSO", "summary_of_the_method": "as §3"}, "[5]": {"molecular_target": "T1, Protein cereblon/von Hippel-Lindau disease tumor suppressor", "experiment": "Protac activity at VHL/CRBN in human HeLa cells assessed as reduction in CRBN protein level at 10 nM after 4 hrs by Western blot analysis", "summary_of_the_method": "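HeLa cells (ATCC; DMEM, 10% FBS, pen/strep, L-glutamine; 37 °C, 5% CO2; ≤30 passages; mycoplasma-tested) are seeded at 5 × 10⁵ per well overnight, then treated for 4 h with 0.1% v/v DMSO final. Lysis is in RIPA with protease inhibitors and benzonase, and equal protein (Bradford) is loaded. CRBN is immunoblotted, normalized to β-tubulin and expressed as % of mean DMSO vehicle.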"}, "[6]": {"molecular_target": "T1, Protein cereblon/von Hippel-Lindau disease tumor suppressor", "experiment": "Protac activity at VHL/CRBN in human HeLa cells assessed as pVHL30 protein abundance at 50 nM after 4 hrs by Western blot analysis relative to DMSO", "summary_of_the_method": "as §1"}, "[7]": {"molecular_target": "T1, Protein cereblon/von Hippel-Lindau disease tumor suppressor", "experiment": "Protac activity at VHL/CRBN in HEK293 cells assessed as CRBN protein abundance at 1 uM after 8 hrs by Western blot analysis relative to DMSO", "summary_of_the_method": "as §3"}, "[8]": {"molecular_target": "T1, Protein cereblon/von Hippel-Lindau disease tumor suppressor", "experiment": "Protac activity at VHL/CRBN in human HeLa cells assessed as CRBN protein abundance at 1 uM after 8 hrs by Western blot analysis relative to DMSO", "summary_of_the_method": "as §2"}, "[9]": {"molecular_target": "T1, Protein cereblon/von Hippel-Lindau disease tumor suppressor", "experiment": "Protac activity at VHL/CRBN in human HeLa cells assessed as pVHL30 protein abundance at 10000 nM after 4 hrs by Western blot analysis relative to DMSO", "summary_of_the_method": "as §1"}, "[10]": {"molecular_target": "T1, Protein cereblon/von Hippel-Lindau disease tumor suppressor", "experiment": "Protac activity at VHL/CRBN in human HeLa cells assessed as CRBN protein abundance at 10 nM after 4 hrs by Western blot analysis relative to DMSO", "summary_of_the_method": "as §1"}, "[11]": {"molecular_target": "T1, Protein cereblon/von Hippel-Lindau disease tumor suppressor", "experiment": "Protac activity at VHL/CRBN in human HeLa cells assessed as pVHL19 protein abundance at 5 nM after 4 hrs by Western blot analysis relative to DMSO", "summary_of_the_method": "as §1"}, "[12]": {"molecular_target": "T1, Protein cereblon/von Hippel-Lindau disease tumor suppressor", "experiment": "Protac activity at VHL/CRBN in human HeLa cells assessed as pVHL30 protein abundance at 500 nM after 4 hrs by Western blot analysis relative to DMSO", "summary_of_the_method": "as §1"}, "[13]": {"molecular_target": "T1, Protein cereblon/von Hippel-Lindau disease tumor suppressor", "experiment": "Protac activity at VHL/CRBN in HEK293 cells assessed as pVHL30 protein abundance at 1000 nM after 4 hrs by Western blot analysis relative to DMSO", "summary_of_the_method": "as §3"}, "[14]": {"molecular_target": "T1, Protein cereblon/von Hippel-Lindau disease tumor suppressor", "experiment": "Protac activity at VHL/CRBN in HEK293 cells assessed as CRBN protein abundance at 1 uM after 12 hrs by Western blot analysis relative to DMSO", "summary_of_the_method": "as §3"}, "[15]": {"molecular_target": "T1, Protein cereblon/von Hippel-Lindau disease tumor suppressor", "experiment": "Protac activity at VHL/CRBN in HEK293 cells assessed as CRBN protein abundance at 1 uM after 4 hrs by Western blot analysis relative to DMSO", "summary_of_the_method": "as §3"}, "[16]": {"molecular_target": "T1, Protein cereblon/von Hippel-Lindau disease tumor suppressor", "experiment": "Protac activity at VHL/CRBN in HEK293 cells assessed as CRBN protein abundance at 10000 nM after 4 hrs by Western blot analysis relative to DMSO", "summary_of_the_method": "as §3"}, "[17]": {"molecular_target": "T1, Protein cereblon/von Hippel-Lindau disease tumor suppressor", "experiment": "Protac activity at VHL/CRBN in human HeLa cells assessed as reduction in CRBN protein level at 1 uM after 4 hrs by Western blot analysis", "summary_of_the_method": "as §1"}, "[18]": {"molecular_target": "T1, Protein cereblon/von Hippel-Lindau disease tumor suppressor", "experiment": "Protac activity at VHL/CRBN in human HeLa cells assessed as pVHL19 protein abundance at 10000 nM after 4 hrs by Western blot analysis relative to DMSO", "summary_of_the_method": "as §1"}, "[19]": {"molecular_target": "T1, Protein cereblon/von Hippel-Lindau disease tumor suppressor", "experiment": "Protac activity at VHL/CRBN in HEK293 cells assessed as CRBN protein abundance at 1 uM after 24 hrs by Western blot analysis relative to DMSO", "summary_of_the_method": "as §3"}, "[20]": {"molecular_target": "T1, Protein cereblon/von Hippel-Lindau disease tumor suppressor", "experiment": "Protac activity at VHL/CRBN in HEK293 cells assessed as CRBN protein abundance at 5 nM after 4 hrs by Western blot analysis relative to DMSO", "summary_of_the_method": "as §3"}, "[21]": {"molecular_target": "T1, Protein cereblon/von Hippel-Lindau disease tumor suppressor", "experiment": "Protac activity at VHL/CRBN in human HeLa cells assessed as CRBN protein abundance at 1 uM after 4 hrs by Western blot analysis relative to DMSO", "summary_of_the_method": "as §2"}, "[22]": {"molecular_target": "T1, Protein cereblon/von Hippel-Lindau disease tumor suppressor", "experiment": "Protac activity at VHL/CRBN in HEK293 cells assessed as pVHL19 protein abundance at 500 nM after 4 hrs by Western blot analysis relative to DMSO", "summary_of_the_method": "as §3"}, "[23]": {"molecular_target": "T1, Protein cereblon/von Hippel-Lindau disease tumor suppressor", "experiment": "Protac activity at VHL/CRBN in HEK293 cells assessed as pVHL30 protein abundance at 10 nM after 4 hrs by Western blot analysis relative to DMSO", "summary_of_the_method": "as §3"}, "[24]": {"molecular_target": "T1, Protein cereblon/von Hippel-Lindau disease tumor suppressor", "experiment": "Protac activity at VHL/CRBN in HEK293 cells assessed as pVHL30 protein abundance at 500 nM after 4 hrs by Western blot analysis relative to DMSO", "summary_of_the_method": "as §3"}, "[25]": {"molecular_target": "T1, Protein cereblon/von Hippel-Lindau disease tumor suppressor", "experiment": "Protac activity at VHL/CRBN in HEK293 cells assessed as pVHL19 protein abundance at 50 nM after 4 hrs by Western blot analysis relative to DMSO", "summary_of_the_method": "as §3"}, "[26]": {"molecular_target": "T1, Protein cereblon/von Hippel-Lindau disease tumor suppressor", "experiment": "Protac activity at VHL/CRBN in HEK293 cells assessed as pVHL30 protein abundance at 1 uM after 12 hrs by Western blot analysis relative to DMSO", "summary_of_the_method": "as §3"}, "[27]": {"molecular_target": "T1, Protein cereblon/von Hippel-Lindau disease tumor suppressor", "experiment": "Protac activity at VHL/CRBN in HEK293 cells assessed as pVHL19 protein abundance at 1 uM after 2 hrs by Western blot analysis relative to DMSO", "summary_of_the_method": "as §3"}, "[28]": {"molecular_target": "T1, Protein cereblon/von Hippel-Lindau disease tumor suppressor", "experiment": "Protac activity at VHL/CRBN in HEK293 cells assessed as pVHL19 protein abundance at 10000 nM after 4 hrs by Western blot analysis relative to DMSO", "summary_of_the_method": "as §3"}}, "note": "Active and inactive are the calls of the source. No cut-off for these calls is given here."}
{"smiles": "Cc1ncsc1-c1ccc(CNC(=O)[C@@H]2C[C@@H](O)CN2C(=O)[C@@H](NC(=O)COCCCCCOCCOCCCCCOCC(=O)NCCNc2cccc3c2C(=O)N(C2CCC(=O)NC2=O)C3=O)C(C)(C)C)cc1", "note": "(stereo partly drawn)", "values": [{"measurement": "Activity", "setting": "[1]", "result": 86, "unit": "%"}, {"measurement": "Activity", "setting": "[2]", "result": 97, "unit": "%"}, {"measurement": "Activity", "setting": "[3]", "result": 109, "unit": "%"}, {"measurement": "Activity", "setting": "[4]", "result": 117, "unit": "%"}, {"measurement": "Activity", "setting": "[5]", "result": "inactive"}, {"measurement": "Activity", "setting": "[6]", "result": 79, "unit": "%"}, {"measurement": "Activity", "setting": "[7]", "result": 2, "unit": "%"}, {"measurement": "Activity", "setting": "[8]", "result": 15, "unit": "%"}, {"measurement": "Activity", "setting": "[9]", "result": 142, "unit": "%"}, {"measurement": "Activity", "setting": "[10]", "result": 81, "unit": "%"}, {"measurement": "Activity", "setting": "[11]", "result": 87, "unit": "%"}, {"measurement": "Activity", "setting": "[12]", "result": 83, "unit": "%"}, {"measurement": "Activity", "setting": "[13]", "result": 127, "unit": "%"}, {"measurement": "Activity", "setting": "[14]", "result": 6, "unit": "%"}, {"measurement": "Activity", "setting": "[15]", "result": 6, "unit": "%"}, {"measurement": "Activity", "setting": "[16]", "result": 66, "unit": "%"}, {"measurement": "Activity", "setting": "[17]", "result": "Active"}, {"measurement": "Activity", "setting": "[18]", "result": 124, "unit": "%"}, {"measurement": "Activity", "setting": "[19]", "result": 6, "unit": "%"}, {"measurement": "Activity", "setting": "[20]", "result": 102, "unit": "%"}, {"measurement": "Activity", "setting": "[21]", "result": 19, "unit": "%"}, {"measurement": "Activity", "setting": "[22]", "result": 113, "unit": "%"}, {"measurement": "Activity", "setting": "[23]", "result": 135, "unit": "%"}, {"measurement": "Activity", "setting": "[24]", "result": 130, "unit": "%"}, {"measurement": "Activity", "setting": "[25]", "result": 111, "unit": "%"}, {"measurement": "Activity", "setting": "[26]", "result": 113, "unit": "%"}, {"measurement": "Activity", "setting": "[27]", "result": 109, "unit": "%"}, {"measurement": "Activity", "setting": "[28]", "result": 106, "unit": "%"}]}
